Source: ChEMBL document CHEMBL1125276 (J Med Chem, 1991)

What was measured:
P388 [1] = test: Compound was tested for T/C range at optimal dose of 8.00 mg/kg for antitumor activity against P388 leukemia cells in mice.; assay type: functional, Mus musculus
L1210 = test: Tested for the inhibition of L1210 cell proliferation.; assay type: functional, cell-based; settings: Mus musculus
Method in brief: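 L1210 cells were grown in RPMI 1640 with 10% FCS, 2 mM L-glutamine and 10 mM HEPES (pH 7.4). Exponential-phase cells (10^5 cells/mL) were exposed for 24 h to 5 drug concentrations in triplicate, then pulsed 3 h with 0.5 µCi/mL [3H]thymidine. Cells were harvested onto filters and counted. IC50 is 50% inhibition of incorporation versus untreated cells, given as the mean of 2–5 independent experiments.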

P388 [2] = test: Long-term survivors (LTS) for 60 days at optimal dose of 8.00 mg/kg for antitumor activity against P388 leukemia cells in 5 mice.; assay type: functional, Mus musculus
P388 [3] = test: Long-term survivors (LTS) for 60 days at optimal dose of 1.5 mg/kg for antitumor activity against P388 leukemia cells in 6 mice.; assay type: functional, Mus musculus
P388 [4] = test: Compound was tested for T/C range at optimal dose of 1.5 mg/kg for antitumor activity against P388 leukemia cells in mice.; assay type: functional, Mus musculus

Compound	T/C (P388 [1]) [%]	IC50 (L1210) [nM]	LTS (P388 [2])	LTS (P388 [3])	T/C (P388 [4]) [%]
CCOP(=O)(OCC)[C@H](Cc1ccccc1)NC(=O)[C@@]1(O)[C@H](O)[C@]2(CC)C=CCN3CC[C@@]4(c5cc([C@@]6(C(=O)OC)C[C@@H]7CN(CCc8c6[nH]c6ccccc86)C[C@](O)(CC)C7)c(OC)cc5N(C)[C@@H]14)[C@@H]32	229	9.64	0		
CCOP(=O)(OCC)C(CC(C)C)NC(=O)[C@@]1(O)[C@H](O)[C@]2(CC)C=CCN3CC[C@@]4(c5cc([C@@]6(C(=O)OC)C[C@@H]7CN(CCc8c6[nH]c6ccccc86)C[C@](O)(CC)C7)c(OC)cc5N(C)[C@@H]14)[C@@H]32 (mixture of isomers)		3.13		1	261
